In ChEMBL document CHEMBL1123964, “Potent, long-acting luteinizing hormone-releasing hormone antagonists containing new synthetic amino acids: N,N'-dialkyl-D-homoarginines” (J Med Chem, 1988):
Square brackets hold non-standard residues; d marks the D form. Peptide text beside a SMILES is read from it. d(hArg(Et2)) = CCN=C(NCC)NCCCC[C@@H](N)C(=O)O; dPhe(4-Cl) = N[C@H](Cc1ccc(Cl)cc1)C(=O)O; d2Nal = N[C@H](Cc1ccc2ccccc2c1)C(=O)O

Experiments:
[1] = molecular target: T1, Gonadotropin-releasing hormone receptor (Rattus norvegicus) (UniProt P30969); assay: Antiovulatory activity on proestrus was measured by administering as a solution in 50% propylene glycol / 0.9% saline in rat; format: functional
T1 sequence (whole entry): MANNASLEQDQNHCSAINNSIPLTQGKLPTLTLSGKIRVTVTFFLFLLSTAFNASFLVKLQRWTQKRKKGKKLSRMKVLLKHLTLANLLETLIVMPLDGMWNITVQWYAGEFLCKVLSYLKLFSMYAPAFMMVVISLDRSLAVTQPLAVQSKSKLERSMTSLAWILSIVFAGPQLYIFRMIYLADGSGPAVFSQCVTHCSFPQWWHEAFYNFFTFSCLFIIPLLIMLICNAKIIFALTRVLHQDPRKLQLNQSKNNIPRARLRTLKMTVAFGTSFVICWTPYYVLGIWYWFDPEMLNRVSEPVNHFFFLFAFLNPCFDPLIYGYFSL

[2] = molecular target: T1, Gonadotropin-releasing hormone receptor (Rattus norvegicus); assay: Antiovulatory activity on diestrus II following administration as a solution in corn oil (24h earlier) in rat.; format: functional, organism-based
In short: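 Female rats with at least two normal 4-day cycles before the test cycle were selected. They received the analogue sc in corn oil at noon on diestrus II, 24 h before the proestrus dosing time. On the morning of expected estrus the oviducts were examined under a dissecting microscope, and freshly ovulated eggs were counted. ED50 was taken from percent ovulating versus log-dose, with 10 rats per dose group and usually three or more dose groups.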

[3] = molecular target: T1, Gonadotropin-releasing hormone receptor (Rattus norvegicus); assay: Antiovulatory activity on proestrus following administration of solution in corn oil in rat.; format: functional, organism-based
In short: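 Rats with at least two normal 4-day cycles were used. They were injected sc with the analogue in corn oil at noon on proestrus, about 2 h before the preovulatory LH-RH surge. Oviducts were removed on the morning of expected estrus and checked microscopically for fresh eggs, which were counted. ED50 came from percent of females ovulating plotted against log-dose, with 10 animals per dose group.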

Structure (SMILES)	ED50 (ug injection-1) [1]	ED50 (ug injection-1) [2]	ED50 (ug injection-1) [3]
CCCNC(=NCCCC[C@@H](NC(=O)[C@H](Cc1ccc(O)cc1)NC(=O)[C@H](CO)NC(=O)[C@@H](Cc1ccc2ccccc2c1)NC(=O)[C@@H](Cc1ccc(F)cc1)NC(=O)[C@@H](Cc1ccc2ccccc2c1)NC(C)=O)C(=O)N[C@@H](CC(C)C)C(=O)N[C@@H](CCCN=C(N)N)C(=O)N1CCC[C@H]1C(=O)NCC(N)=O)NCCC	7.5		
CCNC(=NCCCC[C@@H](NC(=O)[C@H](Cc1ccc(O)cc1)NC(=O)[C@H](CO)NC(=O)[C@@H](Cc1cccnc1)NC(=O)[C@@H](Cc1ccc(Cl)cc1)NC(=O)[C@@H](Cc1ccc2ccccc2c1)NC(C)=O)C(=O)N[C@@H](CC(C)C)C(=O)N[C@@H](CCCN=C(N)N)C(=O)N1CCC[C@H]1C(=O)N[C@H](C)C(N)=O)NCC	0.6	> 4	
CCNC(=NCCCC[C@@H](NC(=O)[C@H](Cc1ccc(O)cc1)NC(=O)[C@H](CO)NC(=O)[C@@H](Cc1c[nH]c2ccccc12)NC(=O)[C@@H](Cc1ccc(Cl)cc1)NC(=O)[C@@H](Cc1ccc2ccccc2c1)NC(C)=O)C(=O)N[C@@H](Cc1c[nH]c2ccccc12)C(=O)N[C@@H](CCCN=C(N)N)C(=O)N1CCC[C@H]1C(=O)N[C@H](C)C(N)=O)NCC	1.2		
CCNC(=NCCCC[C@@H](NC(=O)[C@H](Cc1ccc(O)cc1)NC(=O)[C@H](CO)NC(=O)[C@@H](Cc1c[nH]c2ccccc12)NC(=O)[C@@H](Cc1ccc(F)cc1)NC(=O)[C@@H](Cc1ccc2ccccc2c1)NC(C)=O)C(=O)N[C@@H](CC(C)C)C(=O)N[C@@H](CCCN=C(N)N)C(=O)N1CCC[C@H]1C(=O)N[C@H](C)C(N)=O)NCC	0.4		
CCCCCCNC(=NCCCC[C@@H](NC(=O)[C@H](Cc1ccc(O)cc1)NC(=O)[C@H](CCCN)NC(=O)[C@@H](Cc1c[nH]c2ccccc12)NC(=O)[C@@H](Cc1ccc(Cl)cc1)NC(=O)[C@@H](Cc1ccc(Cl)cc1)NC(C)=O)C(=O)N[C@@H](CC(C)C)C(=O)N[C@@H](CCCN=C(N)N)C(=O)N1CCC[C@H]1C(=O)N[C@H](C)C(N)=O)NCCCCCC	> 16		
CC/N=C(\NCCCC[C@@H](NC(=O)[C@H](Cc1ccc(O)cc1)NC(=O)[C@H](CO)NC(=O)[C@@H](Cc1c[nH]c2ccccc12)NC(=O)[C@@H](Cc1ccc(Cl)cc1)NC(=O)[C@@H](Cc1ccc(Cl)cc1)NC(C)=O)C(=O)N[C@@H](CC(C)C)C(=O)N[C@@H](CCCN=C(N)N)C(=O)N1CCC[C@H]1C(=O)NCC(N)=O)NCCCN(C)C	> 2		
CCNC(=NCCCC[C@@H](NC(=O)[C@H](Cc1ccc(O)cc1)NC(=O)[C@H](CO)NC(=O)[C@@H](Cc1c[nH]c2ccccc12)NC(=O)[C@@H](Cc1ccc(F)cc1)NC(=O)[C@@H](Cc1ccc2ccccc2c1)NC(C)=O)C(=O)N[C@@H](CC(C)C)C(=O)N[C@@H](CCCN=C(N)N)C(=O)N1CCC[C@H]1C(=O)NCC(N)=O)NCCCN(C)C	> 2		
CCNC(=NCCCC[C@@H](NC(=O)[C@H](Cc1ccc(O)cc1)NC(=O)[C@H](CO)NC(=O)[C@@H](Cc1ccc2ccccc2c1)NC(=O)[C@@H](Cc1ccc(Cl)cc1)NC(=O)[C@@H](Cc1c[nH]c2ccccc12)NC(C)=O)C(=O)N[C@@H](CC(C)C)C(=O)N[C@@H](CCCN=C(N)N)C(=O)N1CCC[C@H]1C(=O)N[C@H](C)C(N)=O)NCC	5.5		
CC(=O)N[C@H](Cc1ccc(Cl)cc1)C(=O)N[C@H](Cc1ccc(Cl)cc1)C(=O)N[C@H](Cc1c[nH]c2ccccc12)C(=O)N[C@@H](CO)C(=O)N[C@@H](Cc1ccc(O)cc1)C(=O)N[C@H](CCCCN=C(NC(C)C)NC(C)C)C(=O)N[C@@H](CC(C)C)C(=O)N[C@@H](CCCN=C(N)N)C(=O)N1CCC[C@H]1C(=O)N[C@H](C)C(N)=O	16	> 16	
CCNC(=NCCCC[C@@H](NC(=O)[C@H](Cc1ccc(O)cc1)NC(=O)[C@H](CO)NC(=O)[C@@H](Cc1c[nH]c2ccccc12)NC(=O)[C@@H](Cc1ccc(Cl)cc1)NC(=O)[C@@H](Cc1c[nH]c2ccccc12)NC(C)=O)C(=O)N[C@@H](CC(C)C)C(=O)N[C@@H](CCCN=C(N)N)C(=O)N1CCC[C@H]1C(=O)NCC(N)=O)NCC			3.4
CCNC(=O)[C@@H]1CCCN1C(=O)[C@H](CCCN=C(N)N)NC(=O)[C@H](CC(C)C)NC(=O)[C@@H](CCCCN=C(NCC)NCC)NC(=O)[C@H](Cc1ccc(O)cc1)NC(=O)[C@H](CO)NC(=O)[C@@H](Cc1c[nH]c2ccccc12)NC(=O)[C@@H](Cc1ccc(Cl)cc1)NC(=O)[C@@H](Cc1ccc2ccccc2c1)NC(C)=O	2.4	> 16	
CCNC(=NCCCC[C@@H](NC(C)=O)C(=O)N[C@H](Cc1ccc(Cl)cc1)C(=O)N[C@H](Cc1c[nH]c2ccccc12)C(=O)N[C@@H](CO)C(=O)N[C@@H](Cc1ccc(O)cc1)C(=O)N[C@H](Cc1ccc2ccccc2c1)C(=O)N[C@@H](CC(C)C)C(=O)N[C@@H](CCCN=C(N)N)C(=O)N1CCC[C@H]1C(=O)N[C@H](C)C(N)=O)NCC	8		
CCNC(=NCCCC[C@@H](NC(=O)[C@H](Cc1ccc(O)cc1)NC(=O)[C@H](CO)NC(=O)[C@@H](Cc1c[nH]c2ccccc12)NC(=O)[C@@H](Cc1ccc(Cl)cc1)NC(=O)[C@@H](Cc1ccc2ccccc2c1)NC(C)=O)C(=O)N[C@@H](Cc1ccccc1)C(=O)N[C@@H](CCCN=C(N)N)C(=O)N1CCC[C@H]1C(=O)N[C@H](C)C(N)=O)NCC (Ac-[d2Nal][dPhe(4-Cl)][dW]SY[d(hArg(Et2))]FRP[dA]-NH2)	0.75	8	
CCNC(=NCCCC[C@H](NC(=O)[C@H](CO)NC(=O)[C@@H](Cc1c[nH]c2ccccc12)NC(=O)[C@@H](Cc1ccc(Cl)cc1)NC(=O)[C@@H](CCCCN=C(NCC)NCC)NC(C)=O)C(=O)N[C@H](Cc1ccc(O)cc1)C(=O)N[C@@H](Cc1c[nH]c2ccccc12)C(=O)N[C@@H](CCCN=C(N)N)C(=O)N1CCC[C@H]1C(=O)N[C@H](C)C(N)=O)NCC	> 16		
CCNC(=NCCCC[C@@H](NC(=O)[C@H](Cc1ccc(O)cc1)NC(=O)[C@H](CO)NC(=O)[C@@H](Cc1cccnc1)NC(=O)[C@@H](Cc1ccc(F)cc1)NC(=O)[C@@H](Cc1ccc2ccccc2c1)NC(C)=O)C(=O)N[C@@H](CC(C)C)C(=O)N[C@@H](CCCN=C(N)N)C(=O)N1CCC[C@H]1C(=O)N[C@H](C)C(N)=O)NCC	0.7		
CCNC(=NCCCC[C@H](NC(=O)[C@H](CO)NC(=O)[C@@H](Cc1c[nH]c2ccccc12)NC(=O)[C@@H](Cc1ccc(Cl)cc1)NC(=O)[C@@H](Cc1ccc2ccccc2c1)NC(C)=O)C(=O)N[C@H](Cc1ccc(O)cc1)C(=O)N[C@@H](Cc1c[nH]c2ccccc12)C(=O)N[C@@H](CCCN=C(N)N)C(=O)N1CCC[C@H]1C(=O)N[C@H](C)C(N)=O)NCC	11.5		
CCCCNC(=NCCCC[C@@H](NC(=O)[C@H](Cc1ccc(O)cc1)NC(=O)[C@H](CO)NC(=O)[C@@H](Cc1c[nH]c2ccccc12)NC(=O)[C@@H](Cc1ccc(Cl)cc1)NC(=O)[C@@H](Cc1ccc2ccccc2c1)NC(C)=O)C(=O)N[C@@H](CC(C)C)C(=O)N[C@@H](CCCN=C(N)N)C(=O)N1CCC[C@H]1C(=O)N[C@H](C)C(N)=O)NCCCC	3.4	> 16	
CCNC(=NCCCC[C@H](NC(=O)[C@H](CO)NC(=O)[C@@H](Cc1c[nH]c2ccccc12)NC(=O)[C@@H](Cc1ccc(Cl)cc1)NC(=O)[C@@H](Cc1ccc2ccccc2c1)NC(C)=O)C(=O)N[C@H](Cc1ccc2ccccc2c1)C(=O)N[C@@H](CC(C)C)C(=O)N[C@@H](CCCN=C(N)N)C(=O)N1CCC[C@H]1C(=O)N[C@H](C)C(N)=O)NCC	1.6		
CCNC(=NCCCC[C@H](NC(=O)[C@H](CO)NC(=O)[C@@H](Cc1c[nH]c2ccccc12)NC(=O)[C@@H](Cc1ccc(Cl)cc1)NC(=O)[C@@H](Cc1ccc2ccccc2c1)NC(C)=O)C(=O)N[C@H](Cc1ccc(O)cc1)C(=O)N[C@@H](CC(C)C)C(=O)N[C@@H](CCCN=C(N)N)C(=O)N1CCC[C@H]1C(=O)N[C@H](C)C(N)=O)NCC	1.7		
CCNC(=NCCCC[C@@H](NC(=O)[C@H](Cc1ccc(O)cc1)NC(=O)[C@H](CO)NC(=O)[C@@H](Cc1c[nH]c2ccccc12)NC(=O)[C@@H](Cc1ccc(Cl)cc1)NC(=O)[C@@H](Cc1ccc2ccccc2c1)NC(C)=O)C(=O)N[C@@H](CC(C)C)C(=O)N[C@@H](CCCN=C(N)N)C(=O)N1CCC[C@H]1C(=O)NNC(N)=O)NCC	0.55	9.5	
CCCCCCNC(=NCCCC[C@@H](NC(=O)[C@H](Cc1ccc(O)cc1)NC(=O)[C@H](CO)NC(=O)[C@@H](Cc1c[nH]c2ccccc12)NC(=O)[C@@H](Cc1ccc(F)cc1)NC(=O)[C@@H](CO)NC(C)=O)C(=O)N[C@@H](CC(C)C)C(=O)N[C@@H](CCCN=C(N)N)C(=O)N1CCC[C@H]1C(=O)NCC(N)=O)NCCCCCC	16		
CCNC(=NCCCC[C@@H](NC(=O)[C@H](Cc1ccc(O)cc1)NC(=O)[C@H](CO)NC(=O)[C@@H](Cc1c[nH]c2ccccc12)NC(=O)[C@@H](Cc1ccc(Cl)cc1)NC(=O)[C@@H](Cc1ccc2ccccc2c1)NC(C)=O)C(=O)N[C@@H](CC(C)C)C(=O)N[C@@H](CCCN=C(N)N)C(=O)N1CCC[C@H]1C(=O)N[C@H](C)C(N)=O)NCC (stereo in doubt; 25)	0.5	< 4	
CCNC(=NCCCC[C@@H](NC(=O)[C@H](Cc1ccc(O)cc1)NC(=O)[C@H](CO)NC(=O)[C@@H](Cc1ccncc1)NC(=O)[C@@H](Cc1ccc(Cl)cc1)NC(=O)[C@@H](Cc1ccc2ccccc2c1)NC(C)=O)C(=O)N[C@@H](CC(C)C)C(=O)N[C@@H](CCCN=C(N)N)C(=O)N1CCC[C@H]1C(=O)N[C@H](C)C(N)=O)NCC	1.7		
